Measurements from different studies.
Each line is one published result; the experiments were not run side by side.
Target: Non-receptor tyrosine-protein kinase TNK1 (TNK1, Homo sapiens, UniProt Q13470)
Sequence (Q13470 1-666, as in one of the studies): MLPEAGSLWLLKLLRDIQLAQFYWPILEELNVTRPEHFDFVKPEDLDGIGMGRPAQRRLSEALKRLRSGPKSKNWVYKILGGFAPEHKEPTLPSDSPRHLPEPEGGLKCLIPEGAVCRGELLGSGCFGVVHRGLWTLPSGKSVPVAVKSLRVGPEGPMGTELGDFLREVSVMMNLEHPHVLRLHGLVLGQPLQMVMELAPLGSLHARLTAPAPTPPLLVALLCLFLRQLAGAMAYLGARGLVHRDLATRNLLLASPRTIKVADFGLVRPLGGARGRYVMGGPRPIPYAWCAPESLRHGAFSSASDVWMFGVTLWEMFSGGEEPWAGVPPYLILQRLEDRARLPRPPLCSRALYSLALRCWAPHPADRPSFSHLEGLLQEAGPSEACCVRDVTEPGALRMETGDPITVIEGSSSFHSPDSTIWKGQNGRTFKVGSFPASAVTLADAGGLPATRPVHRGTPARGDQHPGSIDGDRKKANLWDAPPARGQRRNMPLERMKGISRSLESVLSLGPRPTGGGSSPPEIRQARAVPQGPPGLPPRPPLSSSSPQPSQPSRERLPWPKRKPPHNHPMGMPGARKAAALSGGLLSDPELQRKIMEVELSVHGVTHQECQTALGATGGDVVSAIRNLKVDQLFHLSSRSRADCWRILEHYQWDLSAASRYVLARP

Structure (SMILES) | assay | setting | remaining binding
CN(C)c1nccc(-c2cnn3ncccc23)n1 | binding | 1 µM | 67%
CNC(=O)Nc1ccc2c(c1)CC[C@@]21OC(=O)N(CC(=O)N(Cc2ccc(F)cc2)[C@@H](C)C(F)(F)F)C1=O | cell-free assay, competition with immobilised ligand | 1 µM | 86%
O=C(c1ccc(Nc2ncc(Cl)c(-c3cc4ccccc4s3)n2)cc1)N1CCC(N2CCCC2)CC1 | binding, competition with immobilised ligand | 1 µM | 15%
C[C@@H](c1ccc(-n2cnc3c(N)ncnc32)cc1)N1CCc2nn(C)c(Cc3ccccc3)c2C1=O | binding, competition with immobilised ligand | 0.1 µM | 47%
O=C(NCCCN1CCOCC1)c1ccc(Nc2ncc(Cl)c(-c3ccc(Cl)s3)n2)cc1 | binding, competition with immobilised ligand | 1 µM | 36%
N[C@@H]1CCN(c2nccc(-c3cnn4ncccc34)n2)C1 | binding | 1 µM | 100%
O=C(Nc1ccc(Oc2ccc(F)cc2)cc1)N1CCc2ncccc2[C@H]1c1ccc(F)cc1 | cell-free assay, competition with immobilised ligand | 1 µM | 96%
FC(F)(F)Oc1cccc(-c2cnc3ccc(-c4ccncc4)nn23)c1 | binding, competition with immobilised ligand | 5 µM | 88%
O=C(Nc1cccnn1)N1CCC(=Cc2cccc(Oc3ccc(C(F)(F)F)cn3)c2)CC1 | cell-free assay, competition with immobilised ligand | 1 µM | 98%
F[C@@H]1CCN(c2nccc(-c3cnn4ncccc34)n2)C1 | binding | 1 µM | 87%
O=C(Nc1c[nH]nc1C(=O)NC1CCNCC1)c1cc(F)cc(F)c1 | binding, competition with immobilised ligand | 1 µM | 38%
COc1cnc(Nc2cccc(S(N)(=O)=O)c2)nc1N1CCN(c2ccccc2)C(=O)C1 | binding, competition with immobilised ligand | 1 µM | 100%
CC(C)CC(=O)N1CCc2nc(-c3ccc(Br)cc3)nc(N(C)Cc3ccccc3)c2C1 | cell-free assay, competition with immobilised ligand | 0.1 µM | 100%
C[C@@H]1CCN(c2nccc(-c3cnn4ncccc34)n2)C1 | binding | 1 µM | 100%
Nc1ncc2c(n1)-c1c([nH]c3ccc(C#CC4CC4)cc13)CCCC2 | binding, competition with immobilised ligand | 1 µM | 100%
Cc1cnc(Nc2ccc(C(=O)N3CCC(N4CCCC4)CC3)cc2)nc1-c1cc2ccccc2s1 | binding, competition with immobilised ligand | 1 µM | 13%
CCN1CCN(Cc2ccc(C(=O)Nc3ccc(C)c(Oc4ccc5c(c4)CC(=O)N5)c3)cc2C(F)(F)F)CC1 | binding, competition with immobilised ligand | 1 µM | 100%
CN(CCCC(F)(F)F)c1nccc(-c2cnn3ncccc23)n1 | binding | 1 µM | 83%
C[C@@H](c1cccc(C#N)c1)n1cc(Cl)cc(C(N)=O)c1=N | cell-free assay, competition with immobilised ligand | 1 µM | 94%
CN(C)c1ncc(F)c(-c2cnn3ncccc23)n1 | binding | 1 µM | 100%
CC1=C(C#N)C(c2ccc3c(c2)c(NC(=O)c2ccccc2C)nn3C)C(C#N)=C(C)N1 | cell-free assay, competition with immobilised ligand | 1 µM | 76%
COc1cnc(Nc2cccc(S(N)(=O)=O)c2)nc1N1CCN(c2ccccc2)CC1 | binding, competition with immobilised ligand | 1 µM | 98%
